High-throughput results: PubChem BioAssay, several laboratories
CHOP inhibitor – inhibitors of CHOP promoter induction, primary screen, cell-based, unfolded protein response, luciferase reporter; CHO-K1 CHOP-promoter luciferase, tunicamycin-induced, 15-18 h; inhibition, % at 10 µM; actives 3.8% (n = 220,000);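 active = compounds that reduced the stress-induced luciferase reporter signal by more than about 70% of percent inhibition, limit read from the data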;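 note: 0% = tunicamycin plus vehicle and 100% = wells without tunicamycin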
L major viab – Leishmania major promastigote growth inhibition, primary screen | Leishmania major promastigotes, resazurin fluorescence viability | inhibition, % at 10 µM | actives 9% (n = 200,000); in the data active = inhibition above about 50%;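 note: promastigotes grown with compound for 44 hours at 28 °C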
Dynein transport – inhibitors of GR-EGFP nuclear translocation, primary screen, dynein cargo transport inhibitor project, imaging, high-content, 3617.4 mouse cells; z-score, hits read low; test concentration mostly 20 µM; stimulated with dexamethasone, 1 µM; active compounds read low; AID 1381, 2008; actives 0.47% (n = 220,000);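 active = plate z-score of nuclear minus cytoplasmic receptor signal below a set negative limit, without overly bright fluorescence or cell loss, cut at about -3.5 in these data, passing the limit was not always enough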;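 note: z-score of nuclear minus cytoplasmic ring GR-EGFP intensity difference per well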
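Buffer or medium: tetracycline-free induction medium containing charcoal-stripped FBS / Reagent: dexamethasone agonist, 1.0 µM final, for 30 min / Technique: automated 10x imaging of fixed Hoechst-stained cells / Times: induction 48 h, compound 1 h, agonist 30 min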
UPR XBP1 act – activators of adaptive XBP1 UPR arm, primary screen, cell-based, CHO-XBP1 luciferase reporter, luminescence, uHTS. IRE1-XBP1 UPR activation; percent of tunicamycin response, DMSO as zero. activation, % at 20 µM. actives 0.33% (n = 330,000). AID 463104, 2010;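 active = versus positive control, 20 µM dose yields 30% or more activation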;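 note: 100% = tunicamycin at 10 µg/mL and 0% = DMSO only wells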
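incubation = overnight seeding at 37 °C, 6 h compound treatment at 37 °C | assay system = CHO-XBP1 cells stably carrying IRE1-XBP1-driven luciferase reporter | input = 1000 cells per well | detection = luciferase luminescence | dosing = single point, 20 µM final compound, 1% DMSO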
UPR CHOP act – activators of apoptotic CHOP UPR arm, primary screen, cell-based, CHO-CHOP luciferase reporter, luminescence, uHTS; UPR activation; percent of tunicamycin response over DMSO baseline; activation, % at 10 µM; actives 0.34% (n = 330,000);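 active = at 10 µM dose, activation of 40% or more, normalized to positive control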;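 note: 100% = tunicamycin at 10 µg/mL and 0% = DMSO alone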
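Material: CHO-CHOP cells, stable luciferase reporter of PERK-eIF2a-CHOP signalling; quantity: 500 reporter cells seeded per well; buffer or medium: F12 medium containing 10% fetal bovine serum; compound: one dose, 10 µM in 0.5% DMSO; incubation: 6 h compound treatment, 37 °C; measured by: Steady-Glo luciferase luminescence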
T cruzi inh – inhibitors of intracellular T. cruzi growth, primary screen, luminescence, NIH3T3 host cells; actives 1.4% (n = 300,000); T. cruzi beta-gal in NIH3T3, 90 h; inhibition, % (test concentration not listed);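 active = mean inhibition across valid replicates above about 55%, limit read from the data; inconclusive = mean below that limit but half or more replicates reach it; inactive = mean below it, under half of replicates reach it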;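 note: signal also drops with host cell toxicity which is not excluded here; 0% = plate median of DMSO wells and 100% = zero luminescence signal; higher percent means less beta-gal luminescence so fewer parasites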
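Incubation – ≥90 h infection period, 3 h prior cell attachment · System – NIH/3T3 fibroblasts plus reporter T. cruzi · Doses – compound pinned at 50 nL/well, DMSO · Read-out basis – percent inhibition of parasite-derived β-gal signal · Signal – luminescent β-galactosidase signal after 60 min lysis · Also added – 5000 T. cruzi trypomastigotes/well · Medium – Low-serum DMEM with 2% FBS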
Active calls of the source: *; u = inconclusive; x = no result given. The sample as a whole holds a higher share of hits than the screen did.

SMILES	CHOP inhibitor	L major viab	Dynein transport	UPR XBP1 act	UPR CHOP act	T cruzi inh
Cc1ccc(NC(=S)N2CCC(NC(=O)c3ccc(F)cc3)CC2)cc1	x	x	x	-2	1	-21
O=C(NNS(=O)(=O)c1ccc(F)cc1)C1CCN(Cc2cccc(F)c2)CC1	16	86*	-0.77	-1	0	0
CCCC(=O)N1CCN(c2ccc(NC(=O)c3ccc(Br)o3)cc2)CC1	-3	-3	-0.97	-1	4	-2
O=C(NCc1ccccc1)c1ccc(S(=O)(=O)N2CCCc3ccccc32)cc1	31	20	-0.87	-3	1	2
O=C(NNc1nc(-c2ccccc2)cs1)c1ccco1	10	67*	-0.45	2	-1	0
Cc1sc2nc(C(C)Nc3ccccc3N3CCOCC3)[nH]c(=O)c2c1C (configuration not stated)	75*	30	2.2	2	-1	15
CCCN1C(=O)C(=O)c2cc(C)ccc21	x	x	x	16	2	x
C/C(CC(=O)Nc1cc(C)ccn1)=N\NC(=O)c1cccc(C)c1O	x	x	x	4	2	u
CC(C)CCCN1C(N(C)C)=NC[C@@H]1Cc1ccccc1	x	x	x	-1	0	x
CCCN1CCN(CCCNC(=O)C(CC)n2nc(C)n3c(cc4occc43)c2=O)CC1 (configuration not stated)	x	x	x	3	6	-1
CCN(CC(=O)NC1CCS(=O)(=O)C1)c1ccc(S(=O)(=O)N(CC)CC)cc1[N+](=O)[O-] (configuration not stated)	x	x	x	-1	0	x
c1ccc(-c2c[n+]3c(n2-c2ccccc2)SCC3)cc1	-1	x	-0.77	-2	1	55*
CCOC(=O)CN(C(=O)CSc1nnc(CNc2ccc(F)cc2)o1)c1ccccc1	13	14	0.4	1	-2	2
O=C(/C=C/C=C/c1ccccc1)CC1(O)C(=O)N(CCc2ccccc2)c2ccccc21 (configuration not stated)	78*	20	-1.3	-1	-1	19
C(#CCN1CCCC1)CC(c1ccccc1)c1ccccc1	-7	100*	0.65	0	-2	34
Cc1cc(C(=O)CSc2nc(N)cc(N)n2)c(C)n1C1CC1	-3	10	2.5	2	-1	-1
CCOc1nc(Nc2ccc(OC)cc2OC)nc(OCC)n1	x	x	x	-3	1	6
CCc1ccc(-c2nnn(CCC(=O)OC)n2)cc1	75*	-9	-0.49	-3	-7	-14
c1ccc(-c2ccc(-c3cnc4n3CCCCC4)cc2)cc1	69	99*	-0.2	3	4	12
CCC(COC)NC(=O)c1ccc(OC)c(OC2CCN(C(C)=O)CC2)c1 (configuration not stated)	x	x	x	-2	0	-14
CCC1CCCCN1CCCNC(=O)c1cn(CC)c2ccc(S(=O)(=O)N(C)C3CCCCC3)cc2c1=O (configuration not stated)	x	x	x	-2	2	26
Cc1cc(C)nc(SCC(CSc2nc(C)cc(C)n2)C(=O)O)n1	-3	-1	0.18	-1	0	-9
CSc1ccc(/C=N/NC(=O)CNc2cccc3ccccc23)cc1	94*	-3	-0.34	-1	-1	6
CCCOC(=O)c1ccc(-c2c(C)noc2-c2ccc(OC)cc2O)o1	93*	56*	1.4	-1	-2	-14
CCOC(=O)C(=O)C1=C(N2CCOCC2)/C(=C\c2ccc(F)cc2)CC1	11	71*	0.19	0	-2	-26
SMILES	CHOP inhibitor	L major viab	Dynein transport	UPR XBP1 act	UPR CHOP act	T cruzi inh
COc1ccc(OC)c(S(=O)(=O)N2c3ccccc3CC2C)c1 (configuration not stated)	8	100*	-0.44	-2	-1	3
COc1cc(C=Nc2cccc(C)c2)c(O)c([N+](=O)[O-])c1	65	68*	-0.12	1	-1	47
COc1ccc(CCNC(=O)C/C(C)=N/NC(=O)c2cnccn2)cc1	x	x	x	-3	2	-6
NS(=O)(=O)c1ccc(N=Nc2c(-c3ccccc3)[nH]n(-c3nc(-c4ccccc4)cs3)c2=O)cc1	35	73*	-0.4	1	15	42
CCCCOc1ccc(CN2CCC(O)CC2)cc1	5	91*	0.55	0	-1	u
COc1ccc(NC(=O)CCN2CCN(C/C=C/c3ccccc3)CC2)cc1	x	x	x	-4	1	57*
Cn1cc(S(=O)(=O)Nc2ccc(F)c(Cl)c2)c(=O)n(C)c1=O	x	x	x	0	1	-7
Cc1cccc2cc(CN(Cc3nnnn3Cc3ccco3)C3CCCC3)c3nnnn3c12	31	59*	-0.44	0	-1	50
Cc1nc2ncccn2c1-c1csc(Nc2ccc(O)cc2)n1	52	10	2	-2	0	-65
CCc1[nH]nc2c1C(c1ccc(Br)s1)C(C#N)=C(N)O2 (configuration not stated)	30	100*	-2.3	5	1	x
COc1ccccc1CNC(=O)C1CCN(c2ncnc3c2nc2n3CCCCC2)CC1	x	x	x	-2	-2	10
COc1ccccc1C1CCN(Cc2ccc3ccccc3c2)CC1	x	x	x	1	2	59*
CCOc1cc(S(=O)(=O)N2CCC(Cc3ccccc3)CC2)c(OCC)cc1-n1cnnn1	-34	23	1.1	3	0	67*
C=CCC(c1ccccc1F)N(CCN1CCOCC1)C(=O)Nc1cccc(Cl)c1 (configuration not stated)	44	93*	-0.51	-1	-2	19
C=CCn1c(Cc2nc3ccc(Cl)cc3[nH]2)n[nH]c1=S	82*	-9	0.5	1	1	2
CCOc1ccccc1N(CC(=O)NC1CCCC1)S(=O)(=O)c1ccc(C)cc1	x	x	x	-1	0	12
Cc1nn(-c2ccccc2)c(Cl)c1/C=N/NC(=O)c1cccc(S(=O)(=O)N2CCCC2)c1	25	-8	-0.61	4	3	6
O=C(CNc1ccccc1)N/N=C/c1ccc([N+](=O)[O-])cc1	1	14	-0.12	4	0	-11
